Assay results: ChEMBL document CHEMBL1152239, “Development of mitochondria-targeted derivatives of resveratrol” (Bioorg Med Chem Lett, 2008)
The source made the active and inactive calls. The calls are words filed in the database; no cut-off is given here.

Key:
MEF [1] = assay: Cytotoxicity against fast-growing MEF at 5 uM by tetrazolium salt reduction assay; format: functional, cell-based; settings: Mus musculus
Outline: (§1)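 MTT (tetrazolium salt reduction) read-out after cells grew for 3 days with the compound present, tested at 1 and 5 µM. Cell lines were C-26 mouse colon tumor cells and fast- and slow-growing non-tumoral mouse embryonic fibroblasts. Each measurement was run in quadruplicate and reported as average ± s.d.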

MEF [2] = assay: Cytotoxicity against slow-growing MEF at 5 uM by tetrazolium salt reduction assay; format: cell-based; settings: mouse; outline: as §1
C26 = assay: Cytotoxicity against mouse C26 cells at 5 uM by tetrazolium salt reduction assay; format: functional, cell-based; outline: as §1
HCT-116 = assay: Drug uptake in human HCT116 cells at 10 uM after 25 mins by fluorescence microscopic method; format: ADME, cell-based; settings: hct-116, 25 min
Outline: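 Cultured HCT116 cells were imaged by fluorescence microscopy with excitation at 340 nm, just before compound addition and 25 min after it. Protonophore FCCP was then added and cells were imaged again 10 min later to check that the signal depends on membrane potential.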

[3] = Solubility in water; format: physicochemical
[4] = Drug uptake in rat liver mitochondria at 0.5 uM measured by TPP+ sensitive electrode; format: ADME; settings: in vitro

Row | SMILES | Activity (MEF [1]) | Activity (MEF [2]) | Activity (C26) | Activity (HCT-116) | solubility [3] [µM] | Activity [4]
1 | Oc1cc(O)cc(/C=C/c2ccc(OCCCC[P+](c3ccccc3)(c3ccccc3)c3ccccc3)cc2)c1.[I-] | Active | Not Active | Active | Active | 31.2 | 
2 | CC(=O)Oc1cc(/C=C/c2ccc(OCCCC[P+](c3ccccc3)(c3ccccc3)c3ccccc3)cc2)cc(OC(C)=O)c1.[I-] | Active | Not Active | Active | Active | 97 | Active
